Experimental findings from ChEMBL document CHEMBL3813617, “An alternative route to the arylvinyltriazole nucleosides” (Bioorg Med Chem Lett, 2016) are described below.

The CC50 is the concentration that lowers cell viability or growth by half. By IC50 is commonly meant the concentration that gives 50% inhibition.

In one data set the test system is Vero. The experiment in a line: Antiviral activity against Influenza A H5N1 virus (A/duck/Novosibirsk/56/05) infected in African green monkey Vero cells assessed as reduction of virus-induced cytopathic effect. Type of data set: functional, cell-based. To be noted: Influenza A virus (A/duck/Novosibirsk/56/2005(H5N1)). For orientation: Cytopathic effects are the visible damage that an infection or toxin causes in cultured cells.

The nature of data set [1]: Cytotoxicity against African green monkey Vero E6 cells up to 2 mM. In kind it is cell-based. The conditions noted are these: chlorocebus sabaeus.
Data set [2] in a line: Cytotoxicity against African green monkey Vero E6 cells. Type of data set: cell-based. To be noted: chlorocebus sabaeus. The gist of the method:
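Cytotoxicity measured in Vero cells, […]; CC50 derived.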

In the next data set the test system is Hepatitis C virus. The experiment in a line: Antiviral activity against Hepatitis C virus infected in African green monkey Vero cells assessed as reduction of virus-induced cytopathic effect. Type of data set: functional, organism-based, Hepacivirus hominis.
A further data set has as its system Human alphaherpesvirus 1. As to the kind of experiment: Antiviral activity against Herpes simplex virus type 1 L2 infected in African green monkey Vero E6 cells assessed as reduction of virus-induced cytopathic effect. Type of data set: functional, organism-based. To be noted: Human alphaherpesvirus 1, L2, Vero.

Calls of active or inactive are those of the source. The rule behind the calls is not given here.

As to `NC(=O)c1nc(/C=C\c2ccc(C(F)(F)F)cc2)n([C@@H]2O[C@H](CO)[C@@H](O)[C@H]2O)n1`, in the data set on Vero, the outcome was inactive. Moreover, the Activity entry in data set [1] is listed as “Non-toxic”.
On the same counts, the results for `NC(=O)c1nc(/C=C\c2cccc(F)c2)n([C@@H]2O[C@H](CO)[C@@H](O)[C@H]2O)n1` are “inactive” and “Non-toxic”.
On the same counts, the results for `NC(=O)c1nc(/C=C/c2ccccc2F)n([C@@H]2O[C@H](CO)[C@@H](O)[C@H]2O)n1` (mixture of isomers) are “inactive” and “Non-toxic”.
Take `NC(=O)c1nc(/C=C/c2ccc(F)cc2)n([C@@H]2O[C@H](CO)[C@@H](O)[C@H]2O)n1`: in the data set on Vero, the outcome was inactive. For the same compound, the CC50 in data set [2] was found to be 3.4 µM.
Regarding `NC(=O)c1nc(/C=C/c2ccc(C(F)(F)F)cc2)n([C@@H]2O[C@H](CO)[C@@H](O)[C@H]2O)n1`, in the data set on Hepatitis C virus, the IC50 came to 0.09 µM.
Regarding `NC(=O)c1nc(/C=C\c2ccc(F)cc2)n([C@@H]2O[C@H](CO)[C@@H](O)[C@H]2O)n1`, the result in the data set on Vero was inactive. In addition, the Activity result in data set [1] is recorded as “Non-toxic”.
As for `NC(=O)c1ncn([C@@H]2O[C@H](CO)[C@@H](O)[C@H]2O)n1` [RIBAVIRIN], the IC50 in the data set on Human alphaherpesvirus 1 is 10 µM. The same compound yielded a CC50 in data set [2] of 0.3 µM.
Take `NC(=O)c1nc(/C=C/c2cccc(F)c2)n([C@@H]2O[C@H](CO)[C@@H](O)[C@H]2O)n1`: the IC50 with Human alphaherpesvirus 1 amounted to 6.9 µM. In addition, the outcome with Vero was inactive. Besides, in data set [1], the Activity result is reported as “Non-toxic”.
